Holding throughout (assay type): functional
One assay has as its system P388. The experiment in a line: Cytotoxicity against mouse P388 cells after 48 hrs. As to conditions: P388, 48 h, read-out: ED50 (the source's name). Summed up:
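Murine P388 leukemia cells, counted by Coulter counter, were grown 24 h in Fisher medium with 10% horse serum, then exposed 48 h to serial compound dilutions. Cell numbers were determined with a Coulter particle counter, and ED50 was calculated for growth inhibition.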

The nature of assay [1]: Cytotoxicity against human BxPC3 cells after 48 hrs by SRB assay. As to conditions: BXPC-3, 48 h. The essentials:
(§1)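 Human tumour lines in RPMI1640 with 5% fetal bovine serum, trypsinized and counted by hemacytometer, seeded in 96-well plates and allowed 24 h before serial compound dilutions were added. After 48 h exposure, cells were fixed with trichloroacetic acid and stained with sulforhodamine B, and optical density was read. GI50 was taken as the concentration halving net protein increase.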
On the technique in general: Sulforhodamine B stains cellular protein and so reports cell mass.

In another assay the test system is MCF7. The experiment in a line: Cytotoxicity against human MCF7 cells after 48 hrs by SRB assay. As to conditions: MCF7, 48 h. The essentials: as §1
Another assay deals with SF-268. Nature of the assay: Cytotoxicity against human SF268 cells after 48 hrs by SRB assay. Conditions: SF-268, 48 h. The essentials: as §1
The subject of the next assay is NCI-H460. Nature of the assay: Cytotoxicity against human NCI-H460 cells after 48 hrs by SRB assay. As to conditions: NCI-H460, 48 h. The essentials: as §1
The nature of assay [2]: Cytotoxicity against human KM20L2 cells after 48 hrs by SRB assay. As to conditions: KM-20L2, 48 h. Summed up: as §1
Another assay relates to DU-145. Nature of the assay: Cytotoxicity against human DU145 cells after 48 hrs by SRB assay. Conditions: DU-145, 48 h. The essentials:
as §1

≈ marks a conversion by molar mass, not a printed value.

Consider `C=C(C)[C@@H]1CC[C@]2(C(=O)OC)CC[C@]3(C)[C@H](CC[C@@H]4[C@@]5(C)CC(=O)CC(C)(C)[C@@H]5CC[C@]43C)[C@@H]12`, for which the EC50 in the assay on P388 is over 10 µg/mL. Moreover, the GI50 (in general, the concentration at which growth is held to half of that of the control) in assay [1] is 8.2 µg/mL (≈ 17.5 µM); in the assay on MCF7 it was 11.6 µg/mL (≈ 24.7 µM); in the assay on SF-268 it was over 10 µg/mL; in the assay with NCI-H460, 13.1 µg/mL (≈ 27.9 µM); in assay [2], over 10 µg/mL; in the assay with DU-145, over 10 µg/mL.

Regarding `C=C(C)[C@@H]1CC[C@]2(COC(C)=O)CC[C@]3(C)[C@H](CC[C@@H]4[C@@]5(C)C[C@@H](Br)C(=O)C(C)(C)[C@@H]5CC[C@]43C)[C@@H]12`, the EC50 in the assay on P388 was 0.725 µg/mL (≈ 1.29 µM). Also, the GI50 in assay [1] is 3.1 µg/mL (≈ 5.52 µM); with MCF7, 4.1 µg/mL (≈ 7.3 µM); in the assay on SF-268, 10.1 µg/mL (≈ 18 µM); in the assay with NCI-H460, 12.8 µg/mL (≈ 22.8 µM); in assay [2], 9.6 µg/mL (≈ 17.1 µM); with DU-145 it was 9 µg/mL (≈ 16 µM).

Turning to `C=C(C)[C@@H]1CC[C@]2(COC(C)=O)CC[C@]3(C)[C@H](CC[C@@H]4[C@@]5(C)CC(=O)C(O)C(C)(C)[C@@H]5CC[C@]43C)[C@@H]12` (some centres not stated), the EC50 in the assay on P388 is over 10 µg/mL. Besides, the GI50 in assay [1] was 9.1 µg/mL (≈ 18.2 µM); in the assay with MCF7, 5.8 µg/mL (≈ 11.6 µM); with SF-268, 6.1 µg/mL (≈ 12.2 µM); in the assay with NCI-H460, 8 µg/mL (≈ 16 µM); in assay [2], 5.9 µg/mL (≈ 11.8 µM); in the assay with DU-145, over 10 µg/mL.

Regarding `C=C(C)[C@@H]1CC[C@]2(COC(C)=O)CC[C@]3(C)[C@H](CC[C@@H]4[C@@]5(C)CC(Br)(Br)C(=O)C(C)(C)[C@@H]5CC[C@]43C)[C@@H]12`, the EC50 in the assay on P388 turned out to be 0.391 µg/mL (≈ 0.61 µM). Moreover, the GI50 in assay [1] worked out at 1 µg/mL (≈ 1.56 µM); in the assay with MCF7 it was 2.5 µg/mL (≈ 3.9 µM); in the assay with SF-268, 4.4 µg/mL (≈ 6.87 µM); in the assay on NCI-H460, 4.4 µg/mL (≈ 6.87 µM); in assay [2], 4.2 µg/mL (≈ 6.56 µM); with DU-145 it was 3.8 µg/mL (≈ 5.93 µM).

For the compound `C=C(C)[C@@H]1CC[C@]2(C(=O)OC)CC[C@]3(C)[C@H](CC[C@@H]4[C@@]5(C)CCC(=O)C(C)(C)[C@@H]5CC[C@]43C)[C@@H]12` [METHYL BETULONATE], in the assay on P388, the EC50 was over 10 µg/mL. In addition, the GI50 in assay [1] was 2.4 µg/mL (≈ 5.12 µM); with MCF7 it was 2.7 µg/mL (≈ 5.76 µM); with SF-268, 2.7 µg/mL (≈ 5.76 µM); with NCI-H460, 2.3 µg/mL (≈ 4.91 µM); in assay [2], 2.2 µg/mL (≈ 4.69 µM); in the assay on DU-145 it was 2.3 µg/mL (≈ 4.91 µM).

Take `C=C(C)[C@@H]1CC[C@]2(COC(C)=O)CC[C@]3(C)[C@H](CC[C@@H]4[C@@]5(C)CC(N=[N+]=[N-])C(=O)C(C)(C)[C@@H]5CC[C@]43C)[C@@H]12` (some centres not stated): the EC50 with P388 is over 10 µg/mL. The GI50 in assay [1] was 6.6 µg/mL (≈ 12.6 µM); in the assay on MCF7, 5 µg/mL (≈ 9.55 µM); in the assay with SF-268 it was over 10 µg/mL; in the assay on NCI-H460, 4.4 µg/mL (≈ 8.4 µM); in assay [2], 4.2 µg/mL (≈ 8.02 µM); in the assay with DU-145, 5.7 µg/mL (≈ 10.9 µM).

The values above are taken from ChEMBL document CHEMBL3232712, “Antineoplastic agents. 595. Structural modifications of betulin and the X-ray crystal structure of an unusual betulin amine dimer” (2014).
